# INS-1E GSIS act: GLuc luminescence reporter in INS-1E cells, primary screen for activators of glucose-dependent secretion of insulin. INS-1E GLuc reporter insulin secretion, 2-3 h. 370,000 compounds, 0.61% hits. activation, % at 16.6 µM. AID 743287;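 active = lowest replicate activation of at least 40%, so every replicate reaches that level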;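 note: 0% = median of neutral control wells and 100% = median of IBMX positive control wells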
# rRNA inh HTS: inhibits bacterial ribosomal RNA function over humanized ribosomes; E. coli WT GFP vs humanized-ribosome RFP mutants, fluorescence, 24 h; hits give low values; DMSO median 0, no signal -100; AID 720706; GFP signal change (wild-type ribosome), % (concentration not given with the values); 350,000 compounds, 1.6% hits;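 active = significant combined selectivity score with lowered wild-type GFP, culture density cut under 30%, mutant RFP and density less affected; inactive = any of these conditions unmet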
# E-sel inducer: E-selectin induction on HUVECs; P16581; HUVEC E-selectin immunofluorescence imaging; normalized: neutral wells 0, TNF-alpha wells 100; activation, % at 7.58 µM; 260,000 compounds, 0.37% hits;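 active = mean E-selectin-positive cell signal at least 10% of the positive control, reached in at least 60% of replicates, without over 20% cell loss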
# Target sequence (P16581 whole entry, looked up): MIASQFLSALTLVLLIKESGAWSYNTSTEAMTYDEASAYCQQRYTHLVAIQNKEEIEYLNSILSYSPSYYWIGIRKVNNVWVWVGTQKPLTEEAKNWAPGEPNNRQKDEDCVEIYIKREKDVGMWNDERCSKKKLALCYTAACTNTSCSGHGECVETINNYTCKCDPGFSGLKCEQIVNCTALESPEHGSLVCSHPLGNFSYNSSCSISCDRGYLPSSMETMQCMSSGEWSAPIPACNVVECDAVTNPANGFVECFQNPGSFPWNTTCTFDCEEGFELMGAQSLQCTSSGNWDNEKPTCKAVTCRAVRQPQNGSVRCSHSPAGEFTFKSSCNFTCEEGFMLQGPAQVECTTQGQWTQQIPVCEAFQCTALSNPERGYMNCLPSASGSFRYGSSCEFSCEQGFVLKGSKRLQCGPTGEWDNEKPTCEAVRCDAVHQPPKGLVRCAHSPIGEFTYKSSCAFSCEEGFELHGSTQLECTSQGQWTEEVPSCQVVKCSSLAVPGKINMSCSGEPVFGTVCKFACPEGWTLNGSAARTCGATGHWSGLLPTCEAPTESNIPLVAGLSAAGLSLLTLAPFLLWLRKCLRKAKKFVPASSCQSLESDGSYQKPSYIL
#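 Assay system: HUVEC primary endothelial cells. Input: 3,000 HUVEC seeded per well. Doses: one compound dose added by pin transfer. Read-out basis: % PE-positive cells. Benchmarks: TNF-alpha high, DMSO low. Detection: immunofluorescence imaging. Buffer or medium: EGM-2, gelatin.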
# RAD54 branch: RAD54 (human) branch migration inhibition; 360,000 compounds, 0.14% hits; RAD54 Holliday junction branch migration, FAM/BHQ fluorescence; inhibition, % at 10.4 µM; Q92698;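 active = mean normalized replicate activity at least 40 and at least half of replicates scoring 40 or more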;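 note: 0% = median of neutral control wells and 100% = median of positive control wells; inhibitors cause a drop in the FAM fluorescence signal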
# RAD52 anneal inh: inhibitors of human RAD52 DNA annealing | P43351 | inhibition, % at 18.7 µM | recombinant RAD52 DNA annealing, FRET fluorescence | 360,000 compounds, 0.46% hits;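 active = every replicate showing at least 50% inhibition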
# AF4-AF9 inh: inhibitors of human MLL-AF4/AF9 interaction | AlphaScreen, biotin-AF4 peptide binding to FLAG-AF9 | 350,000 compounds, 0.47% hits | inhibition, % at 10 µM | AID 651704 | P42568;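 active = every replicate reaching a set inhibition limit, whatever the replicate mean, cut at about 25% in these data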;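 note: 0% = plate neutral control median and 100% = total signal loss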
# Alpha interfer: interferes with the AlphaScreen assay signal | 530 compounds, 45% hits | shares compounds with AF4-AF9 inh | AlphaScreen interference counter-screen, signal luminescence | AID 720494 | AC50, µM (doses to about 12 µM), without a hit: at the top dose activity change, negative = inhibition; cut-off not given, nearly all actives have AC50 up to about 14 µM
# Starred values were filed as active, the others as inactive; ? = inconclusive; / = no result given; ! = not confirmed by another sample. Shown are actives, neighbours in structure and some others; about 2.6% of the full set was active somewhere.
SMILES,INS-1E GSIS act,rRNA inh HTS,E-sel inducer,RAD54 branch,RAD52 anneal inh,AF4-AF9 inh,Alpha interfer
Cc1ccc(S(=O)(=O)NC(=O)Nc2ccc(N(C)C)cc2)cc1,8,5,0,8,4,35*,-28%
COCCNC(=S)N(CCc1c(C)[nH]c2ccc(F)cc12)Cc1cccs1,-19,-47,2,/,-16,6,/
CCCCn1c(N)c(Sc2ccc([N+](=O)[O-])cc2)c(=O)[nH]c1=O,26,2,/,1,-7,2,/
O=C(C[C@@H]1CC[C@H]2[C@@H](COC[C@H](O)CN2CC2CCCCC2)O1)NCc1ccc(Cl)cc1,8,3,0,-1,-8,-1,/
CCOC(=O)C1CCN(C2=C(NS(=O)(=O)c3ccc(Cl)cc3)C(=O)c3ccccc3C2=O)CC1,-11,-14,/,/,-18,30*,1%
CCOc1ccc(NCc2cccn2-c2nnc(N3CCC(C(=O)NCCCN4CCCCC4CC)CC3)s2)cc1 (stereo unspecified),11,3,/,25,33,38*,11µM*
S=C(NN=C(c1ccccc1)c1ccccn1)N(Cc1ccccn1)Cc1ccccn1,12,-14,0,/,-13,53*,8µM*
O=C(Cc1ccccc1)Nc1nc2ccccc2s1,-7,/,/,8,/,/,/
O=C(NCCCN1CCCC1=O)C1CCN(S(=O)(=O)c2cccc(C(F)(F)F)c2)CC1,13,5,0,-7,4,27*,-11%
O=C([C@@H]1[C@@H](CO)[C@@H]2Cn3c(cccc3=O)[C@@H]2N1C(=O)C1CCCC1)N1CCOCC1,-4,4,0,/,-9,-4,/
CCOC(=O)C1CCCN(C2=C(NS(=O)(=O)c3ccc(Br)cc3)C(=O)c3ccccc3C2=O)C1 (stereo unspecified),10,-10,/,1,7,52*,-20%
COc1ccc(N2CCC(CNC(=S)Nc3ccc(C)cc3C)C2)cc1 (stereo unspecified),-21,-4,5,/,-14,?,-14%
Cc1cccc(C)c1N=Nc1c(C)cc(O)cc1C,571*,-29,1,4,1,35*,10µM*
C[C@H]1CN([C@@H](C)CO)C(=O)c2cccc(NC(=O)c3cnccn3)c2O[C@@H]1CN(C)S(=O)(=O)c1ccccc1,-5,1,0,/,/,/,/
NC(COCc1ccccc1)c1csc(Nc2nncc3ccccc23)n1 (stereo unspecified),/,/,1,1,-44,2,/
O=[N+]([O-])c1ccccc1/C=C/C=N/N1CCCCC1,-1,-4,-1,/,-11,26*,13µM*
Fc1ccc(C(c2ccc(F)cc2)N2CCN(C/C=C/c3ccccc3)CC2)cc1,-23,/,-2,8,-3,34*!,11%
NC1=NC[C@H](Cc2ccc(O)cc2)N1CCc1cccc2ccccc12,/,-16,/,48,5,32*,-29%
CC(C)CC#Cc1cnc2c(c1)C(=O)N([C@@H](C)CO)C[C@@H](C)[C@@H](CN(C)C(=O)CC1CC1)O2,/,/,/,/,6,-5,/
Cc1c(C(=O)NCC(c2ccco2)N(C)C)oc2c(Cl)cccc12 (stereo unspecified),7,-8,/,-13,-22,?,-22%
O=C(Cc1ccccc1)N/N=C/c1cc(Br)cc(Br)c1O,9,-1,0,-6,-11,-2,/
COc1cc(OC)c2c(c1C(CCN1CCOCC1)c1ccc(N(C)C)cc1)OC(=O)CC2c1ccc(N(C)C)cc1 (stereo unspecified),-23,1,0,-7,-10,65*,13µM*
CCn1c(C)c(C(C)=O)c(N2CCN(c3ccc(OC)cc3)CC2)nc1=S,-4,0,/,/,36,32*,-24%

# Assay outcomes as filed in PubChem BioAssay.
